Blank lines part the entries; values can stand above or below the compound they belong to.
Assays:
[1] = biological target: T1, c-MET (Homo sapiens, UniProt P08581); type: cell-based; settings: Western blot, EBC-1 and Hs746T cells
[2] = biological target: T1, c-MET; assay: biochemical; type: binding
[3] = tested on: EBC-1 cells; assay: Cell proliferation inhibition assay; type: cell-based
[4] = tested on: EBC-1 xenograft tumors; assay: EBC-1 xenograft tumor growth model; type: in vivo, BALB/c nude mice; settings: 10 mg/kg, i.p., qd, 10 days
Procedure, shortened: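 Six-week-old BALB/c nude mice (SPF) received 5 × 10^6 EBC-1 cells subcutaneously in the dorsal flank. At about 80 mm3 they were grouped and dosed at 10 mg/kg i.p. once daily for 10 days; vehicle was 10% DMSO/10% PEG300/5% Tween 80/75% H2O. Calipers and body weight were read every 2 days. V = L×W²/2, and TGI used median volumes. Tumors were weighed at the end, n = 6.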

[5] = tested on: A549 cells; assay: Cell proliferation inhibition assay; type: cell-based; settings: Homo sapiens, A549, 72 h, read-out: IC50 A549
[6] = tested on: HepG2 cells; assay: Cell proliferation inhibition assay; type: cell-based; settings: Homo sapiens, HepG2, 72 h, read-out: IC50 HepG2
[7] = tested on: Hs746T cells; assay: Cell proliferation inhibition assay; type: cell-based; settings: Homo sapiens, 72 h, read-out: IC50 Hs746T, c-MET-sensitive, 72 h
[8] = Pharmacokinetic study in rats; set-up: species or system Male Sprague–Dawley (SD) rats; settings: male, Sprague-Dawley, rat, in vivo, iv, 1 mg/kg, CL
[9] = tested on: EBC-1 cells; assay: Cell apoptosis by flow cytometry; type: cell-based; settings: 48 h

T1 sequence (P08581 25-1390): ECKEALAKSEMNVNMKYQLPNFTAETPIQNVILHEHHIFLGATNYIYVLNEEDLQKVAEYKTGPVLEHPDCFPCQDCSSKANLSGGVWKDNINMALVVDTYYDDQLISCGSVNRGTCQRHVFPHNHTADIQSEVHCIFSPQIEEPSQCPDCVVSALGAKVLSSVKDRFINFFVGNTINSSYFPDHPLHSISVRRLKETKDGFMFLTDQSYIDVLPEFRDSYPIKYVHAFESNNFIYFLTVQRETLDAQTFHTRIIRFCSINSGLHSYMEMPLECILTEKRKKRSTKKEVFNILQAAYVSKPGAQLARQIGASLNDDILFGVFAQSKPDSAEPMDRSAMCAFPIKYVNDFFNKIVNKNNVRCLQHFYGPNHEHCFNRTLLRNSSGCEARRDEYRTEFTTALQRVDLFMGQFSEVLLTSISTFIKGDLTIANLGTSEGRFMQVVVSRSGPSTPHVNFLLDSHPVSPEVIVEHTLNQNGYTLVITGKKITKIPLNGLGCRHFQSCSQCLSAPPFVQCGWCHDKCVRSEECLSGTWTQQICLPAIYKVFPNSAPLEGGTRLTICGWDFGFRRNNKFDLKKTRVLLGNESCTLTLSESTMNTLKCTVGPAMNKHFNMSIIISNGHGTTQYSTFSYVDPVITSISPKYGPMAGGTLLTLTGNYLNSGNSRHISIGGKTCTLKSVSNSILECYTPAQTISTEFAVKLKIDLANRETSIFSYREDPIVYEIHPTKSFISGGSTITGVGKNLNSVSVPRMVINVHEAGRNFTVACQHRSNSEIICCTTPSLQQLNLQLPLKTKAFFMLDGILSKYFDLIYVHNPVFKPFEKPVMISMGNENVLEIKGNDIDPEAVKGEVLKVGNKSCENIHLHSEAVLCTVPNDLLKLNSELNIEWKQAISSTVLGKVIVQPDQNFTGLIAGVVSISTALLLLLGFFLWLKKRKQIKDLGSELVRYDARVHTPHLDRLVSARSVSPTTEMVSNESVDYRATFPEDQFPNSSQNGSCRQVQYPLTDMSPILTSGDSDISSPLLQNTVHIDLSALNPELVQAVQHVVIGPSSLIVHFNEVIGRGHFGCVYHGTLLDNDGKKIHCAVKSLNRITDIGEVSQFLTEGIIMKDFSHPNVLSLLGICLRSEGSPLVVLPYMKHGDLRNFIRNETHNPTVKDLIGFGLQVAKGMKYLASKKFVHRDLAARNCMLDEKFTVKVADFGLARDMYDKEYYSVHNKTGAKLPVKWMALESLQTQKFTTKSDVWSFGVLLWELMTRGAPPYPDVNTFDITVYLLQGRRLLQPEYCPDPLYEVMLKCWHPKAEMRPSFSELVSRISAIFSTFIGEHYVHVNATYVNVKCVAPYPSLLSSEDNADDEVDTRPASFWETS

- c-MET degradation effect [1]: no degradation effect
- Kd [2]: 345 nM
- binding affinity, fold weaker than D15 ([2]; ratio of Kd to D15): 2 fold
Structure (SMILES): CN1C(=O)CCC(N2C(=O)c3ccc(N4CCN(C(=O)CN5CCC(COc6cnc(-c7cccc(Cn8nc(-c9cccc(C#N)c9)ccc8=O)c7)nc6)CC5)CC4)cc3C2=O)C1=O (centres unmarked) [D16]
- inhibition of cell proliferation, fold weaker than D15 ([3]; EBC-1 and Hs746T cells): approximately 10 fold

- IC50 [5]: 277 ± 59 nM
- IC50 [6]: 476 ± 45 nM
- clearance [8]: 70 mL/min/kg
Structure (SMILES): CN1CCC(COc2cnc(-c3cccc(Cn4nc(-c5cccc(C#N)c5)ccc4=O)c3)nc2)CC1 [Tepotinib]
- tumor growth inhibition (TGI%) [4]: 71.9%
- IC50 [7]: 2.63 ± 0.72 nM
- apoptosis rate ([9]; EBC-1, 10 nmol/L): 39.3%
- apoptosis rate ([9]; EBC-1, 100 nmol/L): 59.4%
- IC50 ([3]; Homo sapiens, EBC-1, 72 h, read-out: IC50 EBC-1): 1.32 ± 0.39 nM

- c-MET degradation effect [1]: none
Structure (SMILES): O=C1CCC(N2C(=O)c3ccccc3C2=O)C(=O)N1 (centres unmarked) [Thalidomide]

- Kd [2]: 9.97 nM
Structure (SMILES): N#Cc1cccc(-c2ccc(=O)n(Cc3cccc(-c4ncc(OCC5CCNCC5)cn4)c3)n2)c1 [compound 6]

From publication PMC10326257 (Acta Pharmaceutica Sinica. B, 2023)
